Test results from article PMC11131057 (Blood Advances, 2024).
Like-named read-outs stand apart in the source and are kept apart here.

Key:
[1] = Pharmacokinetic analysis of plasma FF-10101 concentration in trial participants; format: in vivo, human
[2] = molecular target: T1, FLT3 (Homo sapiens, UniProt P36888); test: Plasma inhibitory activity; format: cell-based
T1 sequence (P36888 27-993): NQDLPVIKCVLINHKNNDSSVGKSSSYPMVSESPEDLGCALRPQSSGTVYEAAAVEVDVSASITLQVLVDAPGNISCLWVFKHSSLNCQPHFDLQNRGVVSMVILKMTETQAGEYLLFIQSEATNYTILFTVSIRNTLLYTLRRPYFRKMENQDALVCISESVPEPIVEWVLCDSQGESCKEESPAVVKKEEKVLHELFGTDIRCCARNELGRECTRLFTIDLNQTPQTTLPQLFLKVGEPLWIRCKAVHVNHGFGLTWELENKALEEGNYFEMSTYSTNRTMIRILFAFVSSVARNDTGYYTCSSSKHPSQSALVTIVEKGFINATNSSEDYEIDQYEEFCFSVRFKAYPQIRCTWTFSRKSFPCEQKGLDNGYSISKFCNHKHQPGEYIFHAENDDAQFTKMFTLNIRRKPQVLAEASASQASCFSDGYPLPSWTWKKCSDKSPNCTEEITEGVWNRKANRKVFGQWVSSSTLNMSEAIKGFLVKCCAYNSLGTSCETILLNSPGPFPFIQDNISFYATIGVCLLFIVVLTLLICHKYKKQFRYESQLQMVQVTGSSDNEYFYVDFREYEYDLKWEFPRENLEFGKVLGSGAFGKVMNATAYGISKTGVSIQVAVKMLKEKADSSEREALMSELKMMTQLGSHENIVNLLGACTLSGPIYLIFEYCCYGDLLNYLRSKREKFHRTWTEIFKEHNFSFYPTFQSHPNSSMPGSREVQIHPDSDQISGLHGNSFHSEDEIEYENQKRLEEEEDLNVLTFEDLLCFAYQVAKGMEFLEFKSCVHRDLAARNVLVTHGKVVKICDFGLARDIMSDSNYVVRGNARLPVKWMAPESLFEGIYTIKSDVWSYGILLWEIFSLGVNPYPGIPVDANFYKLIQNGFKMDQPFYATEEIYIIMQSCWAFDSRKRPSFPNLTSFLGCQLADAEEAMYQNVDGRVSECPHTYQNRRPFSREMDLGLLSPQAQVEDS
Procedure, shortened: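 Ex vivo surrogate for in vivo FLT3 inhibition. Participant plasma was prepared from lithium-heparin whole blood collected at cycle 1 time points, including pre-dose troughs on days 8 and 15. It was tested on FLT3-ITD Molm14 cells, and P-FLT3 was expressed as a percentage of baseline. Drug concentration in the same samples was measured by mass spectrometry and paired with PIA values across QD and BID cohorts.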

[3] = system: relapsed and/or refractory AML; test: Phase 1 dose escalation: response in patients with R/R AML; format: in vivo, human
[4] = format: in vivo, human; details: for Aspartate aminotransferase elevation, related TEAE / Creatine kinase increase, related TEAE / Diarrhea, related TEAE / Nausea, related TEAE: 54 participants
[5] = system: AML; details: cited from earlier work
[6] = system: FLT3-TKD mutations; details: cited from earlier work
[7] = 40 response-evaluable participants
[8] = participants with history of FLT3-mutated AML at FLT3-inhibitory doses (150 mg QD, 225 mg QD, 50 mg BID, 75 mg BID)

## CCCNc1nc(Nc2ccc(C#N)cc2)ncc1C#CCCCNC(=O)[C@H](C)N(C)C(=O)/C=C/CN(C)C [FF-10101]
[1]; after oral dosing
  effect of food on absorption: unaffected by food
[1]; human, plasma, po
  half-life: ~10 h
[2]; PIA, escalating doses
  dose levels at which inhibition of P-FLT3 was most effective: 150 mg daily, 225 mg daily, 50 mg BID, and 75 mg BID
[2]; cycle 1 plasma samples
  plasma concentration of FF-10101 associated with more complete inhibition (PIA): > 100 ng/mL
[2]; maximal trough suppression eg <5% of baseline
  FF-10101 concentration achieving maximal trough suppression of P-FLT3 activity: > 200 ng/mL
[3]; [7]
  number of CR: 1
  number of CRh: 1
  number of CRp: 2
  number of PR: 1
  overall response rate (CR + CRh + CRp + PR): 12.5%
[3]; [8]
  number of CR: 1
  number of CRp: 2
  number of PR: 1
[4]; 50 mg BID cohort, grade 3 maculopapular rash
  participants with DLT: 1 of 7
[4]; 100 mg BID cohort, 5 participants
  participants with DLTs: 2 participants
[4]; 53 of 54 participants, all cohorts
  participants reporting at least 1 treatment emergent AE (TEAE): 98.1%
[4]; <100 mg/dose
  participants reporting diarrhea: 21.2%
[4]; All grades
  Aspartate aminotransferase elevation, related TEAE: 14 (25.9) participants (%)
  Creatine kinase increase, related TEAE: 16 (29.6) participants (%)
  Diarrhea, related TEAE: 15 (27.8) participants (%)
  Nausea, related TEAE: 19 (35.2) participants (%)
[4]; Grade 1-2
  Aspartate aminotransferase elevation, related TEAE: 10 (18.5) participants (%)
  Creatine kinase increase, related TEAE: 11 (20.4) participants (%)
  Diarrhea, related TEAE: 13 (24.1) participants (%)
  Nausea, related TEAE: 19 (35.2) participants (%)
[4]; Grade ≥3
  Aspartate aminotransferase elevation, related TEAE: 4 (7.4) participants (%)
  Creatine kinase increase, related TEAE: 5 (9.3) participants (%)
  Diarrhea, related TEAE: 2 (3.7) participants (%)
  Nausea, related TEAE: 0 (0) participants (%)
[4]; all cohorts
  participants with grade 3 diarrhea: 4 participants
[4]; oral
  recommended phase 2 dose (RP2D): 75 mg BID
[4]; oral, 28-day cycles
  maximum tolerated dose (MTD): 75 mg BID
[4]; ≥100 mg/dose (100 mg QD, 150 mg QD, 225 mg QD, 100 mg BID)
  participants reporting grade 1-3 diarrhea: 76.2%

## CO[C@@H]1[C@H](N(C)C(=O)c2ccccc2)C[C@H]2O[C@]1(C)n1c3ccccc3c3c4c(c5c6ccccc6n2c5c31)C(=O)NC4 [Midostaurin]
[5]
  single-agent activity: no single-agent activity

## CNC(=O)c1cc(Oc2ccc(NC(=O)Nc3ccc(Cl)c(C(F)(F)F)c3)cc2)ccn1 [Sorafenib]
[6]
  activity against FLT3-TKD mutations: inactive
